Tests used:
[1] = biological target: Cannabinoid receptor 1 (Homo sapiens, UniProt P21554); assay: Displacement of [3H]CP-55940 from human CB1 receptor
[2] = biological target: Cannabinoid receptor 2 (Homo sapiens, UniProt P34972); assay: Displacement of [3H]CP-55940 from human CB2 receptor
Method in brief: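 HEK cells transfected with human recombinant CB2 used for competition binding against [3H]CP-55,940 (Kd 0.31 nM) at 0.084 nM with increasing test compound concentrations; Ki derived from IC50 via Cheng-Prusoff equation; means of at least three separate experiments run in duplicate.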

Cannabinoid receptor 2, sequence (P34972 whole entry): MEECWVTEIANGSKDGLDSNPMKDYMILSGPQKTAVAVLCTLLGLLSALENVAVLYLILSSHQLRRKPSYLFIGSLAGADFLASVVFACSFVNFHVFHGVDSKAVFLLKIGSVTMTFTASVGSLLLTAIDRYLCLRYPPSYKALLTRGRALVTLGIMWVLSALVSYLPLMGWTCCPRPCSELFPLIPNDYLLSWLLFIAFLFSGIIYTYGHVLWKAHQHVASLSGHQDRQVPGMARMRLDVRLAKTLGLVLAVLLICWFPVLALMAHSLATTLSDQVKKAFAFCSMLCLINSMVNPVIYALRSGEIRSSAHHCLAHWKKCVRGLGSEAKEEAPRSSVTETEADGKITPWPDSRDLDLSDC
Cannabinoid receptor 1, sequence (P21554 whole entry): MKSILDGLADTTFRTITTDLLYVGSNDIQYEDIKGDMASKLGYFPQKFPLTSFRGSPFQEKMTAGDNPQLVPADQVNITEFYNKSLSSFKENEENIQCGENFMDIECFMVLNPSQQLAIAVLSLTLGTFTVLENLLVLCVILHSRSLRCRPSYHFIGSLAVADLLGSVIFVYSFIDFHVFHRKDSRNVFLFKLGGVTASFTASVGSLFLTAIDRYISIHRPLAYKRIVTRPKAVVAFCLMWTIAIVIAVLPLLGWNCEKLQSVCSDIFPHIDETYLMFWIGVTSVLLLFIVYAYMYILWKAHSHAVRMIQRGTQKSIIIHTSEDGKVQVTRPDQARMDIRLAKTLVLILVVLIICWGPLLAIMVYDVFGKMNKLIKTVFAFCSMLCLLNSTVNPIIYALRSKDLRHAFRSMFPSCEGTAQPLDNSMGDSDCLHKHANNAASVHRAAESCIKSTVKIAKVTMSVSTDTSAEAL

SMILES	Ki [1]	Ki [2]
CCCCCOC(=O)c1cc(O)c(-c2cc(C)cc(C)c2)c(OC)c1	1.4 µM	0.27 µM
CCCCCOC(=O)c1cc(OC)c(-c2cc(C)cc(C)c2)c(OC)c1	> 10 µM	> 10 µM
COC(=O)c1cc(O)c(-c2cc(C)cc(C)c2)c(O)c1	> 10 µM	> 4.5 µM
CCCCCOC(=O)c1cc(O)c(-c2ccccc2)c(O)c1	> 10 µM	> 4 µM
COC(=O)c1cc(O)c(-c2cc(C)cc(C)c2)c(OC)c1	> 10 µM	> 6.4 µM
CCCCOC(=O)c1cc(O)c(-c2cc(C)cc(C)c2)c(O)c1	2.6 µM	> 3.2 µM
COc1cc(C(=O)O)cc(O)c1-c1cc(C)cc(C)c1	> 10 µM	> 10 µM
COc1cc(C(=O)O)cc(OC)c1-c1cc(C)cc(C)c1	> 10 µM	> 10 µM
CCCCCOC(=O)c1cc(O)c(-c2cc(C)cc(C)c2)c(O)c1	2 µM	> 1.1 µM
Cc1cc(C)cc(-c2c(O)cc(C(=O)O)cc2O)c1	> 10 µM	> 10 µM

Source: ChEMBL document CHEMBL1146227, “Metabolically labile cannabinoid esters: a 'soft drug' approach for the development of cannabinoid-based therapeutic drugs” (Bioorg Med Chem Lett, 2007)
